These results are taken from ChEMBL document CHEMBL2384941, “A small molecule inhibitor of fungal histone acetyltransferase Rtt109” (Bioorg Med Chem Lett, 2013).

pIC50: −log10 of the molar value. Calls of active or inactive are those of the source. The rule behind the calls is not given here.

Test [1] concerns Rtt109 (Saccharomyces cerevisiae). Kind of test: Inhibition of Vps75-stimulated recombinant Saccharomyces cerevisiae 6xHis-tagged histone acetyltransferase Rtt109 using H3n21 peptide and acetyl-coenzyme A as substrate assessed as release of CoA at 0.3 to 10 uM preincubated for 5 mins with H3n21 followed by acetyl-coenzyme A addition measured ….
The test system is the same in test [2]. The test can be described thus: Inhibition of Vps75-stimulated recombinant Saccharomyces cerevisiae 6xHis-tagged histone acetyltransferase Rtt109 using H3n21 peptide and acetyl-coenzyme A as substrate assessed as release of CoA at 0.1 to 1 uM preincubated for 5 mins with H3n21 followed by acetyl-coenzyme A addition measured after ….
The target in test [3] is T1, Histone acetyltransferase SAS2 (Saccharomyces cerevisiae (strain ATCC 204508 / S288c) (Baker's yeast)) (UniProt P40963).
T1 sequence (whole entry): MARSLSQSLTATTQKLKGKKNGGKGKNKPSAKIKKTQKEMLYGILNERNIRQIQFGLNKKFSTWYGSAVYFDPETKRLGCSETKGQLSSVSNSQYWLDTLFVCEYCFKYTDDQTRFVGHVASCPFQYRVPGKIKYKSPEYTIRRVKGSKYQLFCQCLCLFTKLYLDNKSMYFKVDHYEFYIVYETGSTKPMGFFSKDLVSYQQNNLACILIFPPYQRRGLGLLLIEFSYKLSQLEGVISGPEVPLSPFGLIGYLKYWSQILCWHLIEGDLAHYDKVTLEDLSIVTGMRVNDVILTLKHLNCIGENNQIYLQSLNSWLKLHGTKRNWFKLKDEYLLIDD
Kind of test: Inhibition of Vps75-stimulated recombinant Saccharomyces cerevisiae 6xHis-tagged histone acetyltransferase Rtt109 using H3n21 peptide and acetyl-coenzyme A as substrate assessed as release of coenzyme A at 56 1.3 nM incubated for 5 mins prior to acetyl-coenzyme A addition measured every 2 mins for 10 mins by ThioGlo1 assay relative to control.

The target of test [4] is T2, Lysine-specific demethylase 4A (Homo sapiens, UniProt O75164).
T2 sequence (O75164 whole entry): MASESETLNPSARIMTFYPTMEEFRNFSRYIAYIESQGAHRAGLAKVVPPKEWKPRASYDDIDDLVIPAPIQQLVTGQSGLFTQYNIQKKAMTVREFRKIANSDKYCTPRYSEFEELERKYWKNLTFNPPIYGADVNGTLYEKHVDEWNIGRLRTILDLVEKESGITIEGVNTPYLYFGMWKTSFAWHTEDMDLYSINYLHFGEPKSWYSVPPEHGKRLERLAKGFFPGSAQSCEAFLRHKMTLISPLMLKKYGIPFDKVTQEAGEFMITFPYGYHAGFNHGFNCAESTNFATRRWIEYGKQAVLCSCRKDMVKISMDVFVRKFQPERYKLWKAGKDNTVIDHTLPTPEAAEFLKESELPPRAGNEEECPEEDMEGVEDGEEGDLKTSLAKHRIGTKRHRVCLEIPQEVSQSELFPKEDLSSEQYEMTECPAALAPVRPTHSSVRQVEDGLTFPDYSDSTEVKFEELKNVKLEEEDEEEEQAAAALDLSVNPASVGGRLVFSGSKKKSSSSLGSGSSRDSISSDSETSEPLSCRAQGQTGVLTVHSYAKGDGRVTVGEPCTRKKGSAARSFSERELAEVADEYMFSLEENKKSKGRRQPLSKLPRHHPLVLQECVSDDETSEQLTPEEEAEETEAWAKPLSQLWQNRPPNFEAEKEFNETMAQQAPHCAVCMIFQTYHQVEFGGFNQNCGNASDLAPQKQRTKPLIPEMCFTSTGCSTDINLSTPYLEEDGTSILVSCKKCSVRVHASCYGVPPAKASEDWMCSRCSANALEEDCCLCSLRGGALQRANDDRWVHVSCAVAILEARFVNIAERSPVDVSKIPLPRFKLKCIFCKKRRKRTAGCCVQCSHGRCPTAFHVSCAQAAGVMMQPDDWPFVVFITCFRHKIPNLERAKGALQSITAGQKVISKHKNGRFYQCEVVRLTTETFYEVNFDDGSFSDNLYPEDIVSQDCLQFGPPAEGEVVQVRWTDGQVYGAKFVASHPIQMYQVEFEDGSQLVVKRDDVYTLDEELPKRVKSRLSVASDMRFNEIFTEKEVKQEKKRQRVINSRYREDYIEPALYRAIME
The test can be described thus: Inhibition of JMJD2A tudor domain (unknown origin) using histone H4 peptide trimethylated on lysine 20 as substrate.

The target in test [5] is Histone acetyltransferase RTT109 (Saccharomyces cerevisiae) (UniProt Q07794). The test can be described thus: Irreversible inhibition of Vps75-stimulated recombinant Saccharomyces cerevisiae 6xHis-tagged histone acetyltransferase Rtt109 using H3n21 peptide as substrate assessed as release of coenzyme A at […] after 4 hrs by 10 fold dilution assay relative to control. Further details: scale not given: the % may be the effect or the level left.
Chain of Histone acetyltransferase RTT109 (Saccharomyces cerevisiae) (Q07794 whole entry, looked up): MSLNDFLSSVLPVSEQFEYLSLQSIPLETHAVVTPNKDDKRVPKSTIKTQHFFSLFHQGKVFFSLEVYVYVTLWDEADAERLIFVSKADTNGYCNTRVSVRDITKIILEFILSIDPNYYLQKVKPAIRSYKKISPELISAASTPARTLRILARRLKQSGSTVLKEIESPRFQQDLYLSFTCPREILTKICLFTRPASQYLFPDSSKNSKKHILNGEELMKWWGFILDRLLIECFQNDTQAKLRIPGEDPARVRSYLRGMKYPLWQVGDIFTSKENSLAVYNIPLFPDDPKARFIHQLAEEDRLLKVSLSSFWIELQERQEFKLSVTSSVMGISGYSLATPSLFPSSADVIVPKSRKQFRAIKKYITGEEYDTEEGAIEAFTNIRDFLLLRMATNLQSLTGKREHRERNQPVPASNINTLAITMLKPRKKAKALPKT

For test [6], the target named is Histone acetyltransferase p300 (Homo sapiens) (UniProt Q09472). Kind of test: Inhibition of N-terminal 6xHis-Flag epitope-tagged histone acetyltransferase p300 catalytic domain (1195 to 1810) (unknown origin) expressed in Escherichia coli BL21 using (H3-H4)2 peptide and acetyl-coenzyme A as substrate assessed as inhibition of lysine acetylation incubated for 5 mins prior to acetyl-coenzyme A addition measured after 30 mins by ELISA. An outline of the steps:
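p300 (15 µg/ml) with […] (H3-H4)2 tetramers. Pre-incubated 5 min with compound or DMSO, then started with 15 µM acetyl-CoA. Run 30 min at 30°C. Lysine acetylation detected by ELISA with a polyclonal anti-acetyllysine antibody.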
In general terms: In an ELISA, binding on a coated surface is turned into a signal by an enzyme label.

The test system of test [7] is Candida albicans. The test can be described thus: Inhibition of histone acetyltransferase Rtt109 in Candida albicans assessed as inhibition of H3K56 acetylation.
Test [8] deals with Candida albicans. Kind of test: Inhibition of histone acetyltransferase Rtt109 in Candida albicans assessed as camptothecin-induced DNA damage.
Test [9] concerns the target Histone acetyltransferase RTT109 (Saccharomyces cerevisiae) (UniProt Q07794). Kind of test: Inhibition of Vps75-stimulated recombinant Saccharomyces cerevisiae 6xHis-tagged histone acetyltransferase Rtt109 using H3n21 peptide as substrate assessed as release of coenzyme A at […] by ThioGlo1 assay relative to control. Further details: scale not given: the % may be the effect or the level left.

In test [10] the target is Histone acetyltransferase p300 (Homo sapiens) (UniProt Q09472). Kind of test: Inhibition of N-terminal 6xHis-Flag epitope-tagged histone acetyltransferase p300 catalytic domain (1195 to 1810) (unknown origin) expressed in Escherichia coli BL21 using acetyl-coenzyme A as substrate assessed as release of coenzyme A incubated for 5 mins prior to acetyl-coenzyme A addition measured every 2 mins for 10 mins by ThioGlo1 assay. An outline of the steps: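 p300 (15 µg/ml) or Gcn5 (3.1 µg/ml, 61 nM) with 15 µM H3n21 peptide. Pre-incubated 5 min at 30°C with compound (up to 100 µM) or DMSO. Started with 30 µM acetyl-CoA. Released CoA quantified every 2 min over the first 10 min. Rates from linear regression of product versus time.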
Chain of Histone acetyltransferase p300 (Homo sapiens) (Q09472 whole entry, the tested form may be a part): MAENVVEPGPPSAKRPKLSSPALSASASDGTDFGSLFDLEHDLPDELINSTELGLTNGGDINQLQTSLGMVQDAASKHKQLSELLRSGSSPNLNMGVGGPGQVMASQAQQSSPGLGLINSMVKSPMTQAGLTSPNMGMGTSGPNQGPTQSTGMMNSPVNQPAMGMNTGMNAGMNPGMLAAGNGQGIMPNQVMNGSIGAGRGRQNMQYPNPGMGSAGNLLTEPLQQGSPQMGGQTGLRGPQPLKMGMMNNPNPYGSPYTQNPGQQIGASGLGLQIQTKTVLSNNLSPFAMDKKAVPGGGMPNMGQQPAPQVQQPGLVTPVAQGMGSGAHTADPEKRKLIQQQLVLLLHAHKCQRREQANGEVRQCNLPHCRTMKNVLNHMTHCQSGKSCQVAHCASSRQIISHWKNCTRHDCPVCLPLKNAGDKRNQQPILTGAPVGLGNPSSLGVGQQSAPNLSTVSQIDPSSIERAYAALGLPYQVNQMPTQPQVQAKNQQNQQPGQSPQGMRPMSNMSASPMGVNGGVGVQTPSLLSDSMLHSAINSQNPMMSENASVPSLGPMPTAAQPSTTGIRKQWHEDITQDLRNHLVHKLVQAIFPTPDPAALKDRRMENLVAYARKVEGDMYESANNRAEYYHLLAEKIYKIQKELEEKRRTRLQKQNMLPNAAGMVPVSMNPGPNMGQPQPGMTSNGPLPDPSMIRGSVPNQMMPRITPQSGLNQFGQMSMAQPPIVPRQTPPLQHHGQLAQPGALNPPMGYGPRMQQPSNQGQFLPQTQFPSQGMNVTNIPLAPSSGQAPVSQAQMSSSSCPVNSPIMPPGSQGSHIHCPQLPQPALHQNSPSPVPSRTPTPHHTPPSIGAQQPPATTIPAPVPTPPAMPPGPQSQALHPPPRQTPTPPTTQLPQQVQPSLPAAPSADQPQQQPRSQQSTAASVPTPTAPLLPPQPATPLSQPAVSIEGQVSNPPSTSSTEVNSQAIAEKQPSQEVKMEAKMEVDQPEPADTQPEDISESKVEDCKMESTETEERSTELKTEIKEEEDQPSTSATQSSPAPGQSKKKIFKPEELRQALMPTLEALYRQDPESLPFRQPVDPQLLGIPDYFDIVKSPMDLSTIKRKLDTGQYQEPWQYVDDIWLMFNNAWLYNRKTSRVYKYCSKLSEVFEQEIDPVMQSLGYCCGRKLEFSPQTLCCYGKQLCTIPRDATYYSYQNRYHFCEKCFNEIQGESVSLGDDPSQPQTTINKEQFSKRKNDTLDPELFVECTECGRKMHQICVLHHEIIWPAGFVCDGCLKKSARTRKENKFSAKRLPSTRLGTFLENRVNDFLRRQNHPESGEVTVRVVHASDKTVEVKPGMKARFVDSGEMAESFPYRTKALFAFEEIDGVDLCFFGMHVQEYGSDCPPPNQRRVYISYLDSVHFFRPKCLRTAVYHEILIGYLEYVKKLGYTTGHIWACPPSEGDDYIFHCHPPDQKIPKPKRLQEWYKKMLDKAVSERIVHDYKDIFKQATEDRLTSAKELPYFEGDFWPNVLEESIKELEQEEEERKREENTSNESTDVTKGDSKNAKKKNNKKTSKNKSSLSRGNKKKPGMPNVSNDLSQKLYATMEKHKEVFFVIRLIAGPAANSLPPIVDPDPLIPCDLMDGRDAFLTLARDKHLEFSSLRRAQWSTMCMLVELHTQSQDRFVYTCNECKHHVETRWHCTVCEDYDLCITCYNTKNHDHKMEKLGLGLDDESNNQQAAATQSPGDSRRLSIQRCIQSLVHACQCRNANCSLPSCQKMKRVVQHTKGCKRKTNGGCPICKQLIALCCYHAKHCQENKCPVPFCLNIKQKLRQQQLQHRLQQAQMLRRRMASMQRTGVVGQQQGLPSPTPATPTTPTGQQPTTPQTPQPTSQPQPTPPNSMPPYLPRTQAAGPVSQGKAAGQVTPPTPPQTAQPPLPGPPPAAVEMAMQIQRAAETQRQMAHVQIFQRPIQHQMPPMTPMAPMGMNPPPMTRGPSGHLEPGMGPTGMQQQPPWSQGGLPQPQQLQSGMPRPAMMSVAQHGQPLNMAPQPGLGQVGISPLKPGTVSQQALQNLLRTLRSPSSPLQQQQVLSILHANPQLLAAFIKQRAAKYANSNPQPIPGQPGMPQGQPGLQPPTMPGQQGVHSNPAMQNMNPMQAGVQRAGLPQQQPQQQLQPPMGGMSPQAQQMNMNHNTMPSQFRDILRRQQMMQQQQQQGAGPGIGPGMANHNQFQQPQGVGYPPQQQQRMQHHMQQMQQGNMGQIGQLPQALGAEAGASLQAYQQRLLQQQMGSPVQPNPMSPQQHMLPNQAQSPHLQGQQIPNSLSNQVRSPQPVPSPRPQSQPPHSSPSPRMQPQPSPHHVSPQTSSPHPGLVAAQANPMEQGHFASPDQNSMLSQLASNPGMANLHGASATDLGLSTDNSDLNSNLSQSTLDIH

As to `CCCC1(c2ccccc2)NC(=O)N(Cc2c(F)cccc2Cl)C1=O` (stereo unspecified), the inhibition result in test [1] is “inactive”.
The same measure, in the same setting: the result for `CCCC1(c2ccccc2)NC(=O)N(Cc2ccc(F)cc2Cl)C1=O` (stereo unspecified) reads “inactive”.
Consider `CCC1(c2ccccc2)NC(=O)N(CC(=O)N(C)Cc2c(F)cccc2Cl)C1=O` (stereo unspecified), for which the inhibition result in [2] was “Active”.
In the case of `CN(Cc1c(F)cccc1Cl)C(=O)CN1C(=O)NC2(CCCCc3ccccc32)C1=O` (stereo unspecified), the inhibition result in [1] is “inactive”.
Consider `CCCCC1(c2ccccc2)NC(=O)N(CC(=O)NCc2ccc(Cl)cc2Cl)C1=O` (stereo unspecified), for which the inhibition result in test [1] is “inactive”.
The same measure, in the same setting: under `CC(C)CC1(c2ccccc2)NC(=O)N(CC(=O)NCc2ccc(Cl)cc2Cl)C1=O` (stereo unspecified) stands “inactive”.
On to `CCC[C@]1(c2ccccc2)NC(=O)N(CC(=O)N(C)Cc2c(F)cccc2Cl)C1=O`, for which the inhibition in [3] worked out at 50%. In [4], the pIC50 is 4.60. The results for the Activity in test [5] and in test [9] were 33% and 47%, respectively. Besides, the inhibition entry in [6], in [7], in [8] and in test [10] was “inactive” each time.
On to `CC(C)c1ccc(C2(C)NC(=O)N(CC(=O)N(C)Cc3c(F)cccc3Cl)C2=O)cc1` (stereo unspecified), for which the inhibition result in test [1] is “inactive”.
The same measure, in the same setting: under `CCC1(c2ccc(F)cc2)NC(=O)N(CC(=O)NCc2ccc(Cl)cc2Cl)C1=O` (stereo unspecified) stands “inactive”.

The term inhibition denotes the share of the control response that was lost under treatment. The pIC50 is −log10 of the IC50, conventionally taken in molar units.
